Reference: ChEMBL document CHEMBL3232816, “Substituted E-3-(3-indolylmethylene)1,3-dihydroindol-2-ones with antiproliferative activity. Study of the effects on HL-60 leukemia cells” (2014)
Calls of active or inactive are those of the source. The calls are words filed in the database; no cut-off is given here.

Experiments:
[1] = Cytotoxicity against human leukemia cells after 48 hrs; format: functional; settings: Leukemia cell
Method in brief: (§1)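 NCI 60-line panel. Compounds were dissolved in DMSO and tested at five 10-fold dilutions, the highest 10^-4 M (10^-3 M where footnoted), over 48 h of incubation. The readouts were GI50, TGI and LC50 in μM, with the panel mean also given. Only compounds passing a 10^-5 M single-dose prescreen were tested; some were repeated and averaged over two experiments.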

[2] = Cytotoxicity against human NSCLC cells after 48 hrs; format: functional; method in brief: as §1
[3] = Cytotoxicity against human colon cancer cells after 48 hrs; format: functional; settings: Cancer cell lines; method in brief: as §1
[4] = Cytotoxicity against human melanoma cells after 48 hrs; format: functional; settings: Melanoma cell; method in brief: as §1
[5] = Cytotoxicity against human ovarian cancer cells after 48 hrs; format: functional; settings: Cancer cell lines; method in brief: as §1
[6] = Cytotoxicity against human renal cancer cells after 48 hrs; format: functional; settings: Cancer cell lines; method in brief: as §1
[7] = Cytotoxicity against human prostate cancer cells after 48 hrs; format: functional; settings: Cancer cell lines; method in brief: as §1
[8] = Cytotoxicity against human breast cancer cells after 48 hrs; format: functional; settings: Cancer cell lines; method in brief: as §1
[9] = Cytotoxicity against human CNS cancer cells after 48 hrs; format: functional; settings: Cancer cell lines; method in brief: as §1
HL-60 [10] = experiment: Cytotoxicity against human HL60 cells assessed as growth inhibition at 1 uM measured up to 48 hrs; format: functional, cell-based
Method in brief: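 HL-60 cells, RPMI 1640 with 10% fetal calf serum and 2 mM glutamine, 37 °C, 5% CO2. Cells received 1 μM compound diluted from a 10 mmol/L DMSO stock; controls got equal DMSO. Viable cells were counted daily to follow total cell number. Means ± s.e.m. of three determinations.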

HL-60 [11] = experiment: Cell cycle arrest in human HL60 cells assessed as accumulation at G0-G1 phase at 1 uM after 24 hrs by propidium iodide staining-based flow cytometric analysis (reference value: 32.4%); format: functional
HL-60 [12] = experiment: Cell cycle arrest in human HL60 cells assessed as accumulation at G2-M phase at 1 uM after 24 hrs by propidium iodide staining-based flow cytometric analysis (reference value: 10.7%); format: functional
HL-60 [13] = experiment: Cell cycle arrest in human HL60 cells assessed as accumulation at S phase at 1 uM after 24 hrs by propidium iodide staining-based flow cytometric analysis (reference value: 56.9%); format: functional
HL-60 [14] = experiment: Induction of apoptosis in human HL60 cells assessed as early apoptotic cells at 1 uM after 24 hrs by annexin V-FLUOS staining-based flow cytometric analysis (reference value: 4%); format: functional
HL-60 [15] = experiment: Induction of apoptosis in human HL60 cells assessed as increase in caspase proteolytic activity using DEVD as substrate at 1 uM after 24 hrs by fluorometric analysis; format: functional, cell-based
Method in brief: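 After 24 h exposure of HL-60 cells to 1 μM compound or DMSO vehicle, DEVD-hydrolysing caspase (DEVDase) activity was measured fluorometrically in cell extracts. Means ± s.e.m. of three determinations.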

HL-60 [16] = experiment: Effect on autophagy in human HL60 cells by acridine orange staining; format: functional, cell-based
HL-60 [17] = experiment: Effect on autophagy in human HL60 cells by LC3 protein processing assay; format: functional, cell-based
HL-60 [18] = experiment: Induction of apoptosis in human HL60 cells assessed as increase in oxidative stress at 1 uM after 24 hrs by DCFDA staining; format: functional, cell-based
Method in brief: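 Intracellular peroxides in HL-60 cells treated 24 h with 1 μM compound or DMSO. Cells were loaded with 5 μM DCF-DA for 30 min at 37 °C, then DCF fluorescence was acquired by flow cytometry with logarithmic amplification. Means ± s.e.m., n=3.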

HL-60 [19] = experiment: Induction of apoptosis in human HL60 cells assessed as increase in intracellular free Ca2+ level at 1 uM after 24 hrs by INDO-1/AM probe-based fluorometric analysis; format: functional, cell-based
Method in brief: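 They were stained with 5 μM INDO-1/AM, excited at 346 nm, and emission read at 405/485 nm. Rmin came from 5 mM EDTA/EGTA plus 5 μM digitonin, Rmax from 10 mM CaCl2. Free Ca2+ was calculated with Kd […]. Means ± s.e.m., n=3.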

HL-60 [20] = experiment: Induction of apoptosis in human HL60 cells assessed as increase in intracellular free Mg2+ level at 1 uM after 24 hrs by Mag-Fura2 probe-based fluorometric analysis; format: functional, cell-based
Method in brief: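 They were loaded with 5 μM Mag-Fura2 for 60 min at 37 °C in the dark, washed, and held 45 min at room temperature. Emission at 510 nm was read with excitation at 335/370 nm. Rmin came from 5 mM EDTA/EGTA then 0.1% Triton X-100, Rmax from MgSO4. Free Mg2+ was calculated with Kd 2.1 mM, in triplicate.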

[21] = read-out: LC50 (the source's name)

SMILES	GI50 [1] [µM]	TGI [1] [µM]	GI50 [2] [µM]	TGI [2] [µM]	GI50 [3] [µM]	TGI [3] [µM]	GI50 [4] [µM]	TGI [4] [µM]	GI50 [5] [µM]	TGI [5] [µM]	GI50 [6] [µM]	TGI [6] [µM]	GI50 [7] [µM]	TGI [7] [µM]	GI50 [8] [µM]	TGI [8] [µM]	GI50 [9] [µM]	TGI [9] [µM]	also measured
COc1ccc(CCn2c(Cl)c(/C=C3/C(=O)Nc4ccccc43)c3ccccc32)cc1	0.35	15.5	0.43	15.1	0.28	1.82	0.46	9.12	0.34	13.5	0.48	18.6	0.35	19.5	0.32	6.31	0.34	8.32	LC50 [2]: 74.1 µM; CC50 [3, 21]: 52.5 µM; LC50 [4]: 63.1 µM; LC50 [5]: 69.2 µM; LC50 [6]: 72.4 µM; CC50 [7, 21]: 55 µM; CC50 [9, 21]: 58.9 µM; growth inhibition (GI) (HL-60 [10]): Active; Activity (HL-60 [11]): 16.7%; Activity (HL-60 [12]): 69.3%; Activity (HL-60 [13]): 14%; Activity (HL-60 [14]): 50%; Activity (HL-60 [15]): Active; Activity (HL-60 [16]): Active; Activity (HL-60 [17]): Active; Activity (HL-60 [18]): Active; Activity (HL-60 [19]): Active; Activity (HL-60 [20]): Active
COc1cc2c(cc1C)NC(=O)/C2=C/c1c(Cl)n(Cc2cc(OC)c(OC)c(OC)c2)c2cc(C)c(OC)cc12	3.24	42.7	11	66.1	16.6		25.1		30.9		38.9		5.5	87.1	10		49		
COc1cc2c(/C=C3/C(=O)Nc4ccc(O)cc43)c(Cl)n(Cc3cc(OC)c(OC)c(OC)c3)c2cc1C	1.41	18.6	2.4	32.4	2.29	49	1.45	11.5	2.34	43.6	2.75	33.1	2.29	50.1	1.41	34.7	2.04	34.7	
